ChEMBL document CHEMBL1961794, “Regulation of circadian behaviour and metabolism by synthetic REV-ERB agonists” (Nature, 2012)
The source made the active and inactive calls. No cut-off for these calls is given here.

Tests used:
[1] = biological target: COUP transcription factor 2 (Homo sapiens) (UniProt P24468); experiment: Effect on TFCOUP2(NR2F2) dependent reporter activity in HEK293 cells at 20 uM; assay type: cell-based
Summary of the method: (§1)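 Cotransfection assay in HEK293 cells with Gal4 DNA-binding domain–nuclear receptor fusions, covering a panel of all 48 human nuclear receptors. Compounds were tested at 20 μM, with reporter luciferase as the read-out. Mean ± s.e.m., n=3.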

[2] = biological target: Nuclear receptor subfamily 0 group B member 1 (Homo sapiens) (UniProt P51843); experiment: Effect on DAX1(NR0B1) dependent reporter activity in HEK293 cells at 20 uM; assay type: cell-based
Nuclear receptor subfamily 0 group B member 1 (Homo sapiens), sequence (P51843 whole entry, the tested form may be a part): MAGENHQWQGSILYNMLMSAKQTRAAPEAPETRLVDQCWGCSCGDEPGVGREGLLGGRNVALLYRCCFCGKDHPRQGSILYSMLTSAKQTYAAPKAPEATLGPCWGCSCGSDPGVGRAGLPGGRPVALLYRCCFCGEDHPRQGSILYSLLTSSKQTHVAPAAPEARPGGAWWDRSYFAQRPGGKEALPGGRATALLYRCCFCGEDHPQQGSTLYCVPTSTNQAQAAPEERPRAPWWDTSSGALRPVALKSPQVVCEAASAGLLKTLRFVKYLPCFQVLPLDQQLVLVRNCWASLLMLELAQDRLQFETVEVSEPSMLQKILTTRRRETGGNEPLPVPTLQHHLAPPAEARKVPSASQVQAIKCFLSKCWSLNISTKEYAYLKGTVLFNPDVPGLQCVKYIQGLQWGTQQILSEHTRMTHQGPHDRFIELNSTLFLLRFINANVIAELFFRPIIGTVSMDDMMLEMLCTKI
Summary of the method: (§2)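 Specificity panel covering all 48 human nuclear receptors. HEK293 cells cotransfected with Gal4 DNA-binding domain–nuclear receptor fusions and a luciferase reporter. Compound tested at a single 20 μM concentration. Mean ± s.e.m., n=3.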

[3] = Brain concentration after 8 hours at 10mg/kg ip dose (10mg/ml suspension in 10%DMSO/10%Tween80); assay type: ADME, organism-based; conditions: mouse
Summary of the method: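 Mice given a single 10mg/kg i.p. dose as a 10mg/ml suspension in 10/10/80 DMSO/Tween80/water. Brain levels (μM) measured at 2h and 8h post injection, with plasma sampled at 1, 2, 4 and 8h. Mean ± s.e.m., n=3.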

[4] = biological target: Nuclear receptor subfamily 2 group C member 2 (Homo sapiens) (UniProt P49116); experiment: Effect on TR4(NR2C2) dependent reporter activity in HEK293 cells at 20 uM; assay type: cell-based; summary of the method: as §1
Nuclear receptor subfamily 2 group C member 2 (Homo sapiens), sequence (P49116 whole entry): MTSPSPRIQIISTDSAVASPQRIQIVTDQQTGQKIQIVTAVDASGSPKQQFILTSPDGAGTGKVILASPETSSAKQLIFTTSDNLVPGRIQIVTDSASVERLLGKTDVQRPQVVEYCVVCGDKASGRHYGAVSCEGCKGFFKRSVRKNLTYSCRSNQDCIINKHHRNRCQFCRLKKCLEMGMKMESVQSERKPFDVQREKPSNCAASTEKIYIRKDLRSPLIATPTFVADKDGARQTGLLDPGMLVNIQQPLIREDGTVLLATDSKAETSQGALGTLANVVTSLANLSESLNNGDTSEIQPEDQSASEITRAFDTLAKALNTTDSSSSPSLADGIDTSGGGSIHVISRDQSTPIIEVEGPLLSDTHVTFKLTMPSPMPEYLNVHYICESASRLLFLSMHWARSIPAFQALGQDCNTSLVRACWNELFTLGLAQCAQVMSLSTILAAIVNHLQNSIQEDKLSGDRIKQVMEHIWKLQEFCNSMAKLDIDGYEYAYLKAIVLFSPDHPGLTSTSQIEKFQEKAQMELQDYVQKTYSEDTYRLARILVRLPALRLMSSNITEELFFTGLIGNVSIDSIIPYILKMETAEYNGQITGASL

[5] = biological target: Oxysterols receptor LXR-alpha (Homo sapiens) (UniProt Q13133); experiment: Effect on LXRA(NR1H3) dependent reporter activity in HEK293 cells at 20 uM; assay type: cell-based; summary of the method: as §2
[6] = biological target: Nuclear receptor subfamily 4immunitygroup A member 1 (Homo sapiens) (UniProt P22736); experiment: Effect on GFRP1(NR4A1) dependent reporter activity in HEK293 cells at 20 uM; assay type: cell-based; summary of the method: as §2
Nuclear receptor subfamily 4immunitygroup A member 1 (Homo sapiens), sequence (P22736 whole entry): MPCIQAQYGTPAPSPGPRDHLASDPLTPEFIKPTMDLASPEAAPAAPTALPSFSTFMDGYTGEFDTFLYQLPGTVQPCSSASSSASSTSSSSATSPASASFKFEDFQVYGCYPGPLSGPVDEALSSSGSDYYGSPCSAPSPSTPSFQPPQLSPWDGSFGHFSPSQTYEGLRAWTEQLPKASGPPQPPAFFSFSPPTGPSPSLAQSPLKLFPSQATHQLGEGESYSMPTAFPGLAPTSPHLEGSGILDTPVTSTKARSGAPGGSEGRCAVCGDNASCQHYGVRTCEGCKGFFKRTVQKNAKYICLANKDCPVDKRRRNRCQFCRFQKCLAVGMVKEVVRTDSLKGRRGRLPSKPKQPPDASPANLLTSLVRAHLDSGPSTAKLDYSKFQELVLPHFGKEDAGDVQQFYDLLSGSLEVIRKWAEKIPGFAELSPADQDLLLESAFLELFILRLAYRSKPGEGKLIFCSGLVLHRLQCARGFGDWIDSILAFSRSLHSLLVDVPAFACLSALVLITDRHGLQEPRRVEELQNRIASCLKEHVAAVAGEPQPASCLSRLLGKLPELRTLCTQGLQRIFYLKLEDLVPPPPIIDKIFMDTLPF

[7] = biological target: Nuclear receptor subfamily 1 group D member 1 (Homo sapiens) (UniProt P20393); experiment: Recruitment of co-repressor NcoR1 to REV-ERB-alpha; assay type: functional
Summary of the method: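 Biochemical corepressor-interaction assay using Luminex bead technology, measuring compound-dependent recruitment of an NCoR CoRNR box peptide to REV-ERBα. Mean ± s.e.m., n=3.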

[8] = biological target: Peroxisome proliferator-activated receptor alpha (Homo sapiens) (UniProt Q07869); experiment: Effect on PPARA(NR1C1) dependent reporter activity in HEK293 cells at 20 uM; assay type: cell-based; summary of the method: as §2
[9] = biological target: Nuclear receptor subfamily 5 group A member 2 (Homo sapiens) (UniProt O00482); experiment: Effect on CPF(NR5A2) dependent reporter activity in HEK293 cells at 20 uM; assay type: cell-based; summary of the method: as §2
Nuclear receptor subfamily 5 group A member 2 (Homo sapiens), sequence (O00482 whole entry): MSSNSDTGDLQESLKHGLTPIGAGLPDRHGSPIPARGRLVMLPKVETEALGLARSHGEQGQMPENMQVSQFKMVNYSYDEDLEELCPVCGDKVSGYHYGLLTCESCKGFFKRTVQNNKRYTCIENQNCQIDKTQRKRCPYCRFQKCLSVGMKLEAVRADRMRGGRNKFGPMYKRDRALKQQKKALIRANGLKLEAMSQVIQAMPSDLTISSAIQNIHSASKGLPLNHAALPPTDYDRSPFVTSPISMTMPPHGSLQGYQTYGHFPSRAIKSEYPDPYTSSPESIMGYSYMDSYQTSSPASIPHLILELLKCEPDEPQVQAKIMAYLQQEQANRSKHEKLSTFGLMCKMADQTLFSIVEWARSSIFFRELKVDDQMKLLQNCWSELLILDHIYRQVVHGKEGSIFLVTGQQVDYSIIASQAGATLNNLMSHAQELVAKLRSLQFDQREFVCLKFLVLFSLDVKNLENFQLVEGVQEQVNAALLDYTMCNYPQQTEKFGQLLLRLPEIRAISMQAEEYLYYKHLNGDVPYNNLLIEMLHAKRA

[10] = biological target: Peroxisome proliferator-activated receptor delta (Homo sapiens) (UniProt Q03181); experiment: Effect on PPARD(NR1C2) dependent reporter activity in HEK293 cells at 20 uM; assay type: cell-based; summary of the method: as §2
Peroxisome proliferator-activated receptor delta (Homo sapiens), sequence (Q03181 whole entry): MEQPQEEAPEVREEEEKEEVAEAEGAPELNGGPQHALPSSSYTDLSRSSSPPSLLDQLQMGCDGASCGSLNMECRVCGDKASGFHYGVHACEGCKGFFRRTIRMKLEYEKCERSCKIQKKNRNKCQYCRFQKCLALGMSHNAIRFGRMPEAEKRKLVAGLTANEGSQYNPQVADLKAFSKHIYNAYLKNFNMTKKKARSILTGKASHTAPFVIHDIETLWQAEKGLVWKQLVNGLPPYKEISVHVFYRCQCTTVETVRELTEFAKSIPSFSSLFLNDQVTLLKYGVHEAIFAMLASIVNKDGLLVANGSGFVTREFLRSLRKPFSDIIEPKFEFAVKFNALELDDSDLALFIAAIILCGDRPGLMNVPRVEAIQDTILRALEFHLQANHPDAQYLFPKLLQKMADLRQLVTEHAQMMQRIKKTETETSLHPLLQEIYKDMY

[11] = biological target: Retinoic acid receptor RXR-alpha (Homo sapiens) (UniProt P19793); experiment: Effect on RXRA(NR2B1) dependent reporter activity in HEK293 cells at 20 uM; assay type: cell-based; summary of the method: as §2
[12] = Plasma concentration after 8 hours at 10mg/kg ip dose (10mg/ml suspension in 10%DMSO/10%Tween80); assay type: ADME, organism-based; conditions: mouse, read-out: Conc_plasma
Summary of the method: (§3)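 Mice received a single 10 mg/kg i.p. dose as a 10 mg/ml suspension in DMSO/Tween80/water (10/10/80). Plasma was sampled at 1, 2, 4 and 8 h post-injection and drug concentration reported in μM. Mean ± s.e.m., n=3.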

[13] = biological target: Nuclear receptor subfamily 2 group F member 6 (Homo sapiens) (UniProt P10588); experiment: Effect on EAR2(NR2F6) dependent reporter activity in HEK293 cells at 20 uM; assay type: cell-based; summary of the method: as §2
[14] = Plasma concentration after 1 hour at 10mg/kg ip dose (10mg/ml suspension in 10%DMSO/10%Tween80); assay type: ADME, organism-based; conditions: mouse, read-out: Conc_plasma; summary of the method: as §3
[15] = biological target: Nuclear receptor subfamily 2 group C member 1 (Homo sapiens) (UniProt P13056); experiment: Effect on TR2(NR2C1) dependent reporter activity in HEK293 cells at 20 uM; assay type: cell-based; summary of the method: as §1
Mus musculus [16] = experiment: Decreased expression of REV-ERB responsive gene Cyp7a1 in mouse liver after 6 days at 100 mg/kg; assay type: functional, organism-based; design: dose 100 mg/kg
[17] = biological target: Vitamin D3 receptor (Homo sapiens) (UniProt P11473); experiment: Effect on VDR(NR1I1) dependent reporter activity in HEK293 cells at 20 uM; assay type: cell-based; summary of the method: as §1
Vitamin D3 receptor (Homo sapiens), sequence (P11473 whole entry): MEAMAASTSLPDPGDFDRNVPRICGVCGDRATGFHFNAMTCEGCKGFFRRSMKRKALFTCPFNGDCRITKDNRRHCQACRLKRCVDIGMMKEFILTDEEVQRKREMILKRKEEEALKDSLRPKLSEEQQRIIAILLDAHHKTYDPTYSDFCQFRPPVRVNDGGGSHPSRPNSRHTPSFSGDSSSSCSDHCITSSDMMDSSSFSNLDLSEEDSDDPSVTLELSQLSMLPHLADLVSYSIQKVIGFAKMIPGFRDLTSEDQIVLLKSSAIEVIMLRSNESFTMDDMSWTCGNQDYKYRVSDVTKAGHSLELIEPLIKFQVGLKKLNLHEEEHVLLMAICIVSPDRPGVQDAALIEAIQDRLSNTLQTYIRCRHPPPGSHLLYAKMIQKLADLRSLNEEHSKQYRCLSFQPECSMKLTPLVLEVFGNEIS

Mus musculus [18] = experiment: Decreased expression of REV-ERB responsive gene Serpine1 in mouse liver after 6 days at 100 mg/kg; assay type: functional, organism-based; design: dose 100 mg/kg
[19] = biological target: Retinoic acid receptor RXR-beta (Homo sapiens) (UniProt P28702); experiment: Effect on RXRB(NR2B2) dependent reporter activity in HEK293 cells at 20 uM; assay type: cell-based; summary of the method: as §2
Mus musculus [20] = experiment: Decreased expression of REV-ERB responsive gene Srebf1 in mouse liver after 6 days at 100 mg/kg; assay type: functional, organism-based; design: dose 100 mg/kg
[21] = biological target: Nuclear receptor subfamily 4 group A member 2 (Homo sapiens) (UniProt P43354); experiment: Effect on NURR1(NR4A2) dependent reporter activity in HEK293 cells at 20 uM; assay type: cell-based; summary of the method: as §2
Nuclear receptor subfamily 4 group A member 2 (Homo sapiens), sequence (P43354 whole entry): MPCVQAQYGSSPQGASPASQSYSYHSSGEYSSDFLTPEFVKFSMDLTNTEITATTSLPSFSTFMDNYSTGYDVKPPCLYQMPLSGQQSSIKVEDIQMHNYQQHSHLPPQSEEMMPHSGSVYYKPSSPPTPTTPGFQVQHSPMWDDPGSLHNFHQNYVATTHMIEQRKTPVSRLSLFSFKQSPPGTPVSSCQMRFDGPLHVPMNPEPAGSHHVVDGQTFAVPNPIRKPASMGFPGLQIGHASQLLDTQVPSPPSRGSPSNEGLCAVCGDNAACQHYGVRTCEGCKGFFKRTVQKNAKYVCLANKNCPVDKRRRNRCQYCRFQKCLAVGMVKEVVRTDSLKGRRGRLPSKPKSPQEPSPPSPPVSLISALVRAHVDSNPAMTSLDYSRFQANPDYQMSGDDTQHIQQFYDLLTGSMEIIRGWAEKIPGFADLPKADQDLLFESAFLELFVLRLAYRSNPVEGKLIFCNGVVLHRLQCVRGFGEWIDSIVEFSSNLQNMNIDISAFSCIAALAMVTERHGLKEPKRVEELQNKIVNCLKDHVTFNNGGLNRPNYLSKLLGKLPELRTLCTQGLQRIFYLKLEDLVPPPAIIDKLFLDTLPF

[22] = biological target: Retinoic acid receptor beta (Homo sapiens) (UniProt P10826); experiment: Effect on RARB(NR1B2) dependent reporter activity in HEK293 cells at 20 uM; assay type: cell-based; summary of the method: as §2
Retinoic acid receptor beta (Homo sapiens), sequence (P10826 whole entry): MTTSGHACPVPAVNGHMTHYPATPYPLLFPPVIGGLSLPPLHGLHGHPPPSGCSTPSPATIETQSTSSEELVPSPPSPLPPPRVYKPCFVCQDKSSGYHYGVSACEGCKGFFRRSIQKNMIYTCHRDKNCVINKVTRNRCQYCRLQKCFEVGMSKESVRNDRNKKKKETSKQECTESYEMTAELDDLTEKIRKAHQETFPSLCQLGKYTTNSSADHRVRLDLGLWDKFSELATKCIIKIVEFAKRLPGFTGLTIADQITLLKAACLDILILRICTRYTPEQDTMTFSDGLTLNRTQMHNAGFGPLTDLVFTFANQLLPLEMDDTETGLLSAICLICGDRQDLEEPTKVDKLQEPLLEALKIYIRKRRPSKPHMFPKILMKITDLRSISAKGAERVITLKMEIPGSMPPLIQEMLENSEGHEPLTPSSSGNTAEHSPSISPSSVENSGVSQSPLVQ

[23] = biological target: Retinoic acid receptor gamma (Homo sapiens) (UniProt P13631); experiment: Effect on RARG(NR1B3) dependent reporter activity in HEK293 cells at 20 uM; assay type: cell-based; summary of the method: as §2
Retinoic acid receptor gamma (Homo sapiens), sequence (P13631 whole entry): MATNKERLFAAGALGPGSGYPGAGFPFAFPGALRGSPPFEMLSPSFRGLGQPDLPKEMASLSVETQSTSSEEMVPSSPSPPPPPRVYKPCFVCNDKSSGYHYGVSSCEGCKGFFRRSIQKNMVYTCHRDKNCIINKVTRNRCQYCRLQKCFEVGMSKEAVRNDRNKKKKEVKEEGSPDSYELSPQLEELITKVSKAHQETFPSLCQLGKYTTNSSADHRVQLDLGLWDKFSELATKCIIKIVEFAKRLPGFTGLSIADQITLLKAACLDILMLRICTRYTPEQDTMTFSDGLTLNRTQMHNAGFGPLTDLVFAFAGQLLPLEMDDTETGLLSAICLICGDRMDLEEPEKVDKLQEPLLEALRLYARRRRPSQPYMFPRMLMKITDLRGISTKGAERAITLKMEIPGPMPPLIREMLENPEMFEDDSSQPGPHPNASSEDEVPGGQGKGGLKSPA

[24] = biological target: Progesterone receptor (Homo sapiens) (UniProt P06401); experiment: Effect on PGR(NR3C3) dependent reporter activity in HEK293 cells at 20 uM; assay type: cell-based; summary of the method: as §2
[25] = biological target: T1, Nuclear receptor subfamily 1 group D member 1 (Homo sapiens, UniProt P20393); experiment: Increased REV-ERB-alpha LBD dependent repressor activity in HEK293 cell reporter assay; assay type: cell-based; conditions: read-out: IC50
T1 sequence (P20393 whole entry): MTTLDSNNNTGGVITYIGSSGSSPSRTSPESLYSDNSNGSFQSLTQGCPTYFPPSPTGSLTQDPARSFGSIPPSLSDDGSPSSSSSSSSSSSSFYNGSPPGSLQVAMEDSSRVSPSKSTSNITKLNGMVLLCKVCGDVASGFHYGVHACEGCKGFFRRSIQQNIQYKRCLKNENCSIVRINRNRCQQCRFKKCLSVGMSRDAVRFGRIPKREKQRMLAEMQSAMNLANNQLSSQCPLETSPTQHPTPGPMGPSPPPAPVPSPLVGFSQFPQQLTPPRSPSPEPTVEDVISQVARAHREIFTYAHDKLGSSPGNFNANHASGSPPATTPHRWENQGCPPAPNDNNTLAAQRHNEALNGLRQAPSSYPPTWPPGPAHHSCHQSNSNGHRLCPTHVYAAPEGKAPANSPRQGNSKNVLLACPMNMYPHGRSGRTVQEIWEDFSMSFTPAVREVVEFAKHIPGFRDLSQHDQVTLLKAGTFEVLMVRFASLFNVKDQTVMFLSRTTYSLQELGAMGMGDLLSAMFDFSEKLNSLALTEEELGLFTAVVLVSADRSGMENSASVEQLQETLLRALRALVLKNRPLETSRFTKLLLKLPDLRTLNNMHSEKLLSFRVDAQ

COUP transcription factor 2 (Homo sapiens), sequence (P24468 whole entry, the tested form may be a part): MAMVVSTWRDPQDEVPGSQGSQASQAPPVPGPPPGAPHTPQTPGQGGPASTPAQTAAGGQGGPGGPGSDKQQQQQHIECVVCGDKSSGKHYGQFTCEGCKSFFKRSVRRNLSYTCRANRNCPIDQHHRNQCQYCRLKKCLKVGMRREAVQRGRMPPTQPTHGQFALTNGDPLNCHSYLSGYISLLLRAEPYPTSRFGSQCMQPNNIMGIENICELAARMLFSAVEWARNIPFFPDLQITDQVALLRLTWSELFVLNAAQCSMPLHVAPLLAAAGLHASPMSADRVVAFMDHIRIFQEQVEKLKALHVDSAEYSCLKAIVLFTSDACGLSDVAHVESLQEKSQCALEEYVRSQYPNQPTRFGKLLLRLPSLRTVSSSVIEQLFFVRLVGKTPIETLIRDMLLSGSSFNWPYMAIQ

| SMILES | inhibition [1] | inhibition [2] | inhibition [4] | inhibition [5] | inhibition [6] | NcoR1_recruitment [7] | inhibition [8] | inhibition [9] | inhibition [10] | inhibition [11] | concentration at 8 h [12] [nM] | inhibition [13] | concentration at 1 h [14] [nM] | inhibition [15] | Reduced_Cyp7a1_gene_exp (Mus musculus [16]) | inhibition [17] | Reduced_Serpine1_gene_exp (Mus musculus [18]) | inhibition [19] | Reduced_Srebf1_gene_exp (Mus musculus [20]) | inhibition [21] | further results |
| --- | --- | --- | --- | --- | --- | --- | --- | --- | --- | --- | --- | --- | --- | --- | --- | --- | --- | --- | --- | --- | --- |
| CCOC(=O)N1CCC(CN(Cc2ccc(Cl)cc2)Cc2ccc([N+](=O)[O-])s2)C1 (centres undefined) [SR9009] | inactive | inactive | inactive | inactive | inactive | Dose-dependent effect | inactive | inactive | inactive | inactive | 130 | inactive | 1400 | inactive | Active | inactive | Active | inactive | Active | inactive | concentration at 8 h ([3]; brain, read-out: Conc_brain): 110 nM; inhibition [22]: inactive; inhibition [23]: inactive; inhibition [24]: inactive |
| CCCCCNC(=O)N1CCC(CN(Cc2ccc(Cl)cc2)Cc2ccc([N+](=O)[O-])s2)C1 (centres undefined) [SR9011] | inactive | inactive | inactive | inactive | inactive | Dose-dependent effect | inactive | inactive | inactive | inactive | 10 | inactive | 1550 | inactive | Active | inactive | Active | inactive | Active | inactive | Conc_brain ([3]; in vivo, 8 h): Not Detected; inhibition [22]: inactive; IC50 [25]: 790 nM (agonist); inhibition [23]: inactive; inhibition [24]: inactive |
